# Experimental data published in PubChem BioAssay.
# The source made the active and inactive calls.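 Rule for the calls, unless noted: active = viability at or under a set limit in both replicates, limit being median viability minus 3 SD (cut at about 48% in these data, passing the limit was not always enough); inconclusive = at or under the limit in just one replicate; inactive = at or above the limit in both replicates.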
# Tests used:
# [1] = reducers of endogenous Her2 protein level, primary screen, SKBR3 breast tumor cells, AlphaScreen, ATP viability (AID 461;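 active = Her2 level under about 52% in both replicate screens, with viability over 70% of control, limit read from the data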;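 for Her2 level: lower value means less Her2 protein in the cells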;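 for viability: percent of carrier control wells set as 100% viability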); conditions: 18-24 h, measured here: SKBR3 viability, ATP luminescence, at 10 µM
# [2] = molecular target: Receptor tyrosine-protein kinase erbB-2 (Homo sapiens) (UniProt P04626); assay: as above; conditions: 18-24 h, at 10 µM, stronger effect = lower value
# [3] = SK-BR-3 cell growth inhibitors, pilot screen, 24 h, human (AID 572;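 active = viability at or below 10% of carrier control in both of two separate runs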;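 note: compound exposure lasted between 18 and 24 h rather than exactly 24 h; 100% = carrier-treated control wells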); conditions: SK-BR-3 viability, CellTiter-Glo luminescence, at 10 µM, stronger effect = lower value
# [4] = HUVEC growth inhibition – cell-based, human, primary screen (AID 575;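 active = viability at or below 30% in both replicate assays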;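 note: 100% = median of untreated cell wells with 0.1% DMSO on each plate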); conditions: HUVEC proliferation, CellTiter-Glo luminescence, 72 h; at 10 µM; stronger effect = lower value
# Method in brief: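 Timing: 72 h treatment at 37 °C; material: HUVEC primary cells; technique: CellTiter-Glo luminescence measuring cellular ATP; controls: vehicle and MePR control wells; measure: percent of median DMSO-control luminescence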
# [5] = growth inhibitors of H69AR lung tumor, primary screen, human, duplicate replicates (AID 580); conditions: H69AR lung tumor cells viability, ATP luminescence, 72 h; at 10 µM; stronger effect = lower value;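 note: 100% = mean luminescence of untreated wells and 0% = no signal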
# [6] = reversal of MRP1-mediated doxorubicin resistance, pilot screen, H69AR cells, doxorubicin co-treatment (AID 601;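 active = viability loss from added drug above about 55%, and viability with drug at most 40%, in both replicates, limit read from the data, passing the limit was not always enough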); conditions: CellTiter-Glo, 72 h, at 10 µM; for differential viability (reversal): stronger effect = higher value
# [7] = 384-well plate pilot, post-Golgi transport modulator project, inhibition of yeast transport mutant growth (AID 636; in the data active = inhibition above about 31%); conditions: absorbance 615 nm, about 18 h, stronger effect = higher value
# [8] = growth suppression of yeast trafficking mutant, preliminary HTS, modulators of trafficking downstream of Golgi apparatus project, 1536-format plate, OD 615 nm (AID 637; in the data active = inhibition above about 30%); conditions: yeast transport mutant growth, absorbance 615 nm, 18 h; stronger effect = higher value
# [9] = H69AR cells + 2 uM doxorubicin, measured here: viability with 2 uM doxorubicin, stronger effect = lower value
# [10] = H69AR cells, compound alone cytotoxicity
# Sequence of Receptor tyrosine-protein kinase erbB-2 (Homo sapiens) (P04626 whole entry, looked up): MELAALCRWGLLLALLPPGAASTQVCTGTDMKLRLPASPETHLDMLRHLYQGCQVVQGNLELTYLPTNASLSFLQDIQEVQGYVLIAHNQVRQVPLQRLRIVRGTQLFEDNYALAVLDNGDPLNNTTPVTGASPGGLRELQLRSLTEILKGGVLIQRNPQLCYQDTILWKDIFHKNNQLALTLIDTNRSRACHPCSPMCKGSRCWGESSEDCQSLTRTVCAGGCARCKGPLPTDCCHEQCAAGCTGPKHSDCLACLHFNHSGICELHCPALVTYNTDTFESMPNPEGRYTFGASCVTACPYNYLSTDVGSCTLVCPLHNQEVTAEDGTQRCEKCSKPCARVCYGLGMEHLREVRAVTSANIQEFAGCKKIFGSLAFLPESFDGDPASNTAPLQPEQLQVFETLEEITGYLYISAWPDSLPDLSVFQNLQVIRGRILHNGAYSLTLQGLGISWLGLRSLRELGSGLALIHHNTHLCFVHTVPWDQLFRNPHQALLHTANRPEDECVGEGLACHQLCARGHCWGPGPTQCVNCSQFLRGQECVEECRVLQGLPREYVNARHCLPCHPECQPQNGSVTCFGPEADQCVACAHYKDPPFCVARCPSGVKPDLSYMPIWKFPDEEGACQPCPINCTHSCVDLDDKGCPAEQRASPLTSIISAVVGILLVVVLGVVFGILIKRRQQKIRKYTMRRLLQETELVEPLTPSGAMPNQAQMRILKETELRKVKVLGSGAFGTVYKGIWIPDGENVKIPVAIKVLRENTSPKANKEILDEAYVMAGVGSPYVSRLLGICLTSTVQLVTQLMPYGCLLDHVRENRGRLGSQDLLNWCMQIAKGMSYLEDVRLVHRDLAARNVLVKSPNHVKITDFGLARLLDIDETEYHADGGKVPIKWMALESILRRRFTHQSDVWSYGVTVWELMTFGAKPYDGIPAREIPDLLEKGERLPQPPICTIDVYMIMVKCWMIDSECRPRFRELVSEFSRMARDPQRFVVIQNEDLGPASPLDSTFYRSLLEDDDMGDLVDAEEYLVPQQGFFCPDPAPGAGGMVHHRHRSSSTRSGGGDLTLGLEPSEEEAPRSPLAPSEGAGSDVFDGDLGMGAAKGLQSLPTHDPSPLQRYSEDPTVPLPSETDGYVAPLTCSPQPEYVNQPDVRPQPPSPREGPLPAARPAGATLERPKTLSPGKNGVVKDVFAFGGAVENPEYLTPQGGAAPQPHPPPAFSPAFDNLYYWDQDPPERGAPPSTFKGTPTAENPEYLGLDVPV
SMILES,viability [1],Her2 level [2],viability [3],viability [4],viability [5],differential viability (reversal) ([6]; H69AR cells + 2 uM doxorubicin),"viability [6, 9]","viability [6, 10]",inhibition [7],inhibition [8]
CCOC(=O)N1CCN(c2c(N3CCN(c4ccccc4OC)CC3)c(=O)c2=O)CC1,94.5%,104% (inactive),94.5% (inactive),109% (inactive),84.2% (inactive),8.68% (inactive),75.5%,84.2%,-4% (inactive),-7.38% (inactive)
CC(=O)c1cc(Cl)ccc1OC(=O)c1ccco1,106%,92.5% (inactive),106% (inactive),95.3% (inactive),89.2% (inactive),-3.25% (inactive),92.5%,89.2%,-0.65% (inactive),-4.43% (inactive)
COC(=O)C(C)Sc1nc2c(c(=O)n(C)c(=O)n2C)n1Cc1cccc(C)c1 (stereo not given),97.5%,86.5% (inactive),97.5% (inactive),79.7% (inactive),91.5% (inactive),8.71% (inactive),82.8%,91.5%,-0.26% (inactive),-0.32% (inactive)
Cc1cccc(C)c1OCc1nnc2c3cnn(C)c3ncn12,100%,138% (inactive),100% (inactive),105% (inactive),91.9% (inactive),-2.03% (inactive),94%,91.9%,-2.11% (inactive),-4.59% (inactive)
C=CCSC1=C(C#N)C(c2ccccc2OCC)CC(=O)N1 (stereo not given),94%,81% (inactive),94% (inactive),88.3% (inactive),95.3% (inactive),3.58% (inactive),91.8%,95.3%,-5.39% (inactive),0.5% (inactive)
CCOC(=O)c1[nH]c2ccccc2c1NC(=O)CCN1CCN(C(=O)OCC)CC1,110%,89.5% (inactive),110% (inactive),81.4% (inactive),96.8% (inactive),19.1% (inactive),77.7%,96.8%,1.84% (inactive),-1.94% (inactive)
CCOC(=O)C1=C(c2ccccc2)NC(=O)NC1c1ccc(N(C)C)cc1 (stereo not given),85.5%,87% (inactive),85.5% (inactive),106% (inactive),97.6% (inactive),0.56% (inactive),97%,97.6%,-2.08% (inactive),14.7% (inactive)
COc1ccc(Cl)cc1N1CC(c2nc3ccccc3[nH]2)CC1=O (stereo not given),97.5%,104% (inactive),97.5% (inactive),98% (inactive),104% (inactive),7.82% (inactive),96.3%,104%,-3.21% (inactive),2.17% (inactive)
